This passage reports Activity and viability results from ChEMBL document CHEMBL3091328, “Synthesis, DNA-binding abilities and anticancer activities of triazole-pyrrolo[2,1-c][1,4]benzodiazepines hybrid scaffolds” (Bioorg Med Chem Lett, 2013).

Data set [1] has as its system A-375. In words: Cell cycle arrest in human A375 cells assessed as accumulation at sub-G1 phase after 24 hrs by propidium iodide staining-based flow cytometry (reference value: 7.7 +/- 0.1%). It is filed as functional.
The subject of a further data set is A2058. The experiment in a line: Cytotoxicity against human A2058 cells assessed as cell survival at 5 uM after 24 hrs by MTT assay relative to control. It is filed as functional. As to conditions: A2058, 24 h, read-out: Survival. In a few lines: (§1)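 Cells exposed to agent at 5 µM for 24 h, then growth and viability measured by MTT assay. Survival given as percent of untreated control.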

A further data set relates to Ca9-22. In words: Cytotoxicity against human Ca9-22 cells assessed as cell survival at 5 uM after 24 hrs by MTT assay relative to control. It is filed as functional. As to conditions: Ca9-22, 24 h, read-out: Survival. In a few lines: as §1
Background: Formazan colour is commonly taken as a measure of viable cells.

The test system of data set [2] is A-375. The experiment in a line: Cell cycle arrest in human A375 cells assessed as accumulation at G1 phase after 24 hrs by propidium iodide staining-based flow cytometry (reference value: 65.3 +/- 0.1%). It is filed as functional. Background: In flow cytometry, cells or beads pass a laser one at a time.
In another data set the test system is A549. In words: Cytotoxicity against human A549 cells assessed as cell survival at 5 uM after 24 hrs by MTT assay relative to control. It is filed as functional. As to conditions: A549, 24 h, read-out: Survival. In a few lines: as §1
Data set [3] in a line: Cytotoxicity against human skin fibroblasts assessed as cell survival at 5 uM after 24 hrs by MTT assay relative to control. More on the design: species or system Skin fibroblast. As to conditions: read-out: Survival. In outline:
as §1

Data set [4] relates to A-375. In words: Cell cycle arrest in human A375 cells assessed as accumulation at S phase after 24 hrs by propidium iodide staining-based flow cytometry (reference value: 11.8 +/- 0.1%). It is filed as functional.
Data set [5] relates to A-375. In words: Cell cycle arrest in human A375 cells assessed as accumulation at G2/M phase after 24 hrs by propidium iodide staining-based flow cytometry (reference value: 15.2 +/- 0.6%). It is filed as functional.
The test system of the next data set is B16. In words: Cytotoxicity against mouse B16 cells assessed as cell survival at 5 uM after 24 hrs by MTT assay relative to control. The format is functional. The conditions noted are these: B16, 24 h, read-out: Survival. In outline:
as §1

The nature of data set [6]: Cytotoxicity against human RPMI7951 cells assessed as cell survival at 5 uM after 24 hrs by MTT assay relative to control. The format is functional. The conditions noted are these: RPMI-7951, 24 h, read-out: Survival. In outline:
as §1

The subject of data set [7] is A-375. The experiment in a line: Cytotoxicity against human A375 cells assessed as cell survival at 5 uM after 24 hrs by MTT assay relative to control. The format is functional. As to conditions: A-375, 24 h, read-out: Survival. In outline: as §1
The subject of the next data set is HEK-293T. The experiment in a line: Cytotoxicity against human 293T cells assessed as cell survival at 5 uM after 24 hrs by MTT assay relative to control. It is filed as functional. As to conditions: read-out: Survival. In a few lines:
as §1

Data set [8] deals with A-375. The experiment in a line: Cytotoxicity against human A375 cells assessed as cell survival at 1 to 5 uM after 12 hrs by MTT assay relative to control. The format is functional, cell-based. In outline:
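A375 cells seeded at 10,000 per well, attached overnight, then exposed in triplicate to 0, 1, 3 or 5 μM for 0, 12 or 24 h; viability by MTT absorbance versus untreated control; IC50 taken as mean of dose-response curves from three experiments.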

Activity calls are given as the source filed them. No cut-off for these calls is given here.

For the compound `COc1ccc(-c2cn(C/C=C/COc3cc4c(cc3OC)C(=O)N3CCC[C@H]3C=N4)nn2)cc1`, the Activity was found to be 13.9% with A-375 [1], 73.6% in the data set on A-375 [2], 7.4% in the data set on A-375 [4] and 5.1% in the data set on A-375 [5]. The viability at 5 µM in the data set on A2058 came to 49.2%; in the data set with Ca9-22 it was 84.1%; in the data set on A549 it was 81%; in the data set with B16, 75.2%; in data set [6] it was 80.1%; in the data set with A-375 [7], 69.2%. Further, in the data set with HEK-293T, the viability at 5 µM was found to be 40%. In addition, the viability at 24 h, 5 µM in [3] stood at 104%. In addition, the result with A-375 [8] was inactive.

For the compound `COc1cccc(-c2cn(C/C=C/COc3cc4c(cc3OC)C(=O)N3CCC[C@H]3C=N4)nn2)c1`, the Activity with A-375 [1] was found to be 17.6%; with A-375 [2], 71.4%; in the data set on A-375 [4] it was 7.5%; in the data set on A-375 [5], 3.5%. In addition, the viability at 5 µM in the data set on A2058 worked out at 62.8%; in the data set with Ca9-22, 97.5%; in the data set with A549, 86%; in the data set on B16 it was 107%; in data set [6], 87.2%; with A-375 [7], 58.3%. In addition, in the data set with HEK-293T, the viability at 5 µM is 40%. For the same compound, the viability at 24 h, 5 µM in [3] stood at 107%. Further, the result in the data set on A-375 [8] was inactive.

On to `COc1cc2c(cc1OC/C=C/Cn1cc(-c3ccccc3OC)nn1)N=C[C@@H]1CCCN1C2=O`, for which the Activity in the data set with A-375 [1] was 17.3%; with A-375 [2] it was 69.5%; in the data set on A-375 [4], 8.1%; in the data set with A-375 [5], 5.1%. Further, the viability at 5 µM was found to be 57.9% in the data set on A2058; 95.6% with Ca9-22; 91% with A549; 98.9% with B16; 83% in data set [6]; 58.4% in the data set on A-375 [7]. For the same compound, the viability at 5 µM with HEK-293T came out at 55%. Moreover, the viability at 24 h, 5 µM in [3] amounted to 100%. For the same compound, the result with A-375 [8] was inactive.

As for `COc1cc2c(cc1OC/C=C/Cn1cc(-c3ccccc3)nn1)N=C[C@@H]1CCCN1C2=O`, the Activity came out at 7% in the data set with A-375 [1], 77.8% with A-375 [2], 9.7% in the data set on A-375 [4] and 5.5% in the data set with A-375 [5]. The viability at 5 µM in the data set with A2058 was 53.3%; in the data set with Ca9-22 it was 61.2%; in the data set on A549 it was 70%; with B16, 33.9%; in [6], 79.1%; with A-375 [7], 69.6%. In addition, the viability at 5 µM in the data set on HEK-293T turned out to be 78%. In addition, in data set [3], the viability at 24 h, 5 µM was 93%. The outcome in the data set with A-375 [8] was inactive.

In the case of `COc1cc2c(cc1O)N=C[C@@H]1CCCN1C2=O`, the viability at 5 µM is 54.8% in the data set with A2058; 94.4% in the data set with Ca9-22; 85.4% with A549; 66.8% with B16; 61.6% in data set [6]; 52.2% in the data set with A-375 [7]. For the same compound, the viability at 5 µM in the data set with HEK-293T came to 55.2%. Also, the viability at 24 h, 5 µM in data set [3] turned out to be 89.7%.
